Assay results as given in ChEMBL document CHEMBL4342473, “Lead Optimization of Benzoxazolone Carboxamides as Orally Bioavailable and CNS Penetrant Acid Ceramidase Inhibitors” (J Med Chem, 2020).
Activity calls are given as the source filed them. The rule behind the calls is not given here.

Legend:
[1] = Microsomal stability in mouse liver microsomes assessed as parent compound remaining at 4.6 uM preincubated for 15 mins followed by NADPH addition and measured after 60 mins by LC-MS/MS analysis; format: ADME, Microsome; settings: read-out: Stability
Summary of the method: (§1)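 Mouse liver microsome stability; half-life and % parent remaining at 60 min; mean of at least two independent experiments, each in two technical replicates.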

[2] = target: T1, Acid ceramidase (Homo sapiens) (UniProt Q13510); experiment: Inhibition of human acid ceramidase expressed in HEK293 cells up to 10 uM using Rbm14-12 as substrate preincubated for 10 mins followed by substrate addition and measured after 3 hrs by fluorescence assay; format: cell-based
T1 sequence (whole entry): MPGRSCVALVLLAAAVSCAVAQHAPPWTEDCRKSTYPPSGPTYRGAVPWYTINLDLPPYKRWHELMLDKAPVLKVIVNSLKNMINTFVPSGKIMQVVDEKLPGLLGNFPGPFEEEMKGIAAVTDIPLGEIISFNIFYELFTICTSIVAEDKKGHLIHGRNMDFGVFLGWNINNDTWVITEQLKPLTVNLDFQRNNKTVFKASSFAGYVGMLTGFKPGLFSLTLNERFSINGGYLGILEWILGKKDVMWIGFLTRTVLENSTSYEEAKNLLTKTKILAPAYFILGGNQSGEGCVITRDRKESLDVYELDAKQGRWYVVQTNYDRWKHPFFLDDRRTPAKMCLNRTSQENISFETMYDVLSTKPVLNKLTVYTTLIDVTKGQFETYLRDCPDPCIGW

[3] = Half life in mouse liver microsomes at 4.6 uM preincubated for 15 mins followed by NADPH addition and measured up to 60 mins by LC-MS/MS analysis; format: ADME, Microsome; summary of the method: as §1
[4] = target: T1, Acid ceramidase (Homo sapiens); experiment: Inhibition of human acid ceramidase expressed in HEK293 cells at 1 uM using Rbm14-12 as substrate preincubated for 10 mins followed by substrate addition and measured after 3 hrs by fluorescence assay; format: cell-based
[5] = target: T1, Acid ceramidase (Homo sapiens); experiment: Inhibition of human acid ceramidase expressed in HEK293 cells at 10 uM using Rbm14-12 as substrate preincubated for 10 mins followed by substrate addition and measured after 3 hrs by fluorescence assay; format: cell-based

Structure (SMILES)	inhibition [2]	half-life at 4.6 µM [3]	further results
CCCCCNC(=O)n1c(=O)oc2cc(C3CCN(C)CC3)ccc21			remaining at 1 h, 4.6 µM [1]: 60%
O=C1C(=O)N(C(=O)NCCCCc2ccccc2)c2ccccc21	inactive		
O=C1Cc2ccccc2N1C(=O)NCCCCc1ccccc1	inactive		
CN1CCC(c2ccc3[nH]c(=O)oc3c2)CC1			inhibition [4]: inactive; inhibition [5]: inactive

The next lines start with results.

inhibition [2]	half-life at 4.6 µM [3]	Structure (SMILES)	further results
	< 15 min	O=C(NCCCCc1ccccc1)n1c2c(oc1=O)CNCC2	
	< 15 min	O=C(NCCCCc1ccccc1)n1c2c(oc1=O)CCNC2	
